# Experimental data reported in ChEMBL document CHEMBL2034822, “HPLC-ESIMS(n) profiling, isolation, structural elucidation, and evaluation of the antioxidant potential of phenolics from Paepalanthus geniculatus” (J Nat Prod, 2012).
# Active and inactive are the calls of the source. The calls are words filed in the database; no cut-off is given here.
# What was measured:
# [1] = Antioxidant activity against ABTS radical assessed as trolox equivalents by TEAC assay; format: functional
# How it was run: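 ABTS radical cation diluted in PBS pH 7.4 to A734 0.70, equilibrated at 30 °C, then added to sample solutions in MeOH at 0.3, 0.5, 1 and 1.5 concentration. Inhibition of A734 versus MeOH blank, run in triplicate, plotted against concentration alongside Trolox standard. TEAC = Trolox concentration equivalent in capacity to 1 mM compound.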
# PC-3 [2] = assay: Cytotoxicity against human PC3 cells; format: cell-based
# PC-3 [3] = assay: Antioxidant activity in human PC3 cells assessed as decrease in t-BuOOH-induced ROS elevation at 1 to 10 uM incubated for 24 hrs prior to t-BuOOH-challenge measured after 30 mins by dichlorofluorescein-based flow cytometric analysis; format: functional, cell-based
# How it was run: (§1)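 PC3 cells grown in DMEM with 2 mM L-glutamine, 10% heat-inactivated FBS and 1% pen/strep at 37 °C, then exposed to compound for 24 h. Exposed to 300 μM t-BuOOH for 30 min at 37 °C, washed, resuspended at 2 × 10^5 cells/ml in HBSS with 10 μM DCFH-DA for 20 min at 37 °C. DCF read by flow cytometry (FL1-H). Mean ± SEM of three experiments in triplicate; ANOVA with Bonferroni.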
# PC-3 [4] = assay: Antioxidant activity in human PC3 cells assessed as decrease in t-BuOOH-induced ROS elevation at 10 uM incubated for 24 hrs prior to t-BuOOH-challenge measured after 30 mins by dichlorofluorescein-based flow cytometric analysis; format: functional, cell-based; how it was run: as §1
Structure (SMILES),Activity [1] [mM],Activity (PC-3 [2]),Activity (PC-3 [3]),Activity (PC-3 [4])
COc1c(O)cc2oc(-c3ccc(O)c(O)c3)c(O[C@@H]3O[C@H](CO[C@@H]4O[C@@H](C)[C@H](O)[C@@H](O)[C@H]4OC(C)=O)[C@@H](O)[C@H](O)[C@H]3O)c(=O)c2c1O,1.37,Non-toxic,inactive,–
COc1c(O)cc2oc(-c3ccc(O)cc3)c(O[C@@H]3O[C@H](COC(=O)[C@H]4[C@H](c5ccc(O)cc5)[C@H](C(=O)OC[C@H]5O[C@@H](Oc6c(-c7ccc(O)cc7)oc7cc(O)c(OC)c(O)c7c6=O)[C@H](O)[C@@H](O)[C@@H]5O)[C@H]4c4ccc(O)cc4)[C@@H](O)[C@H](O)[C@H]3O)c(=O)c2c1O [GENICULATIN],0.738,Non-toxic,inactive,–
O=c1c(O[C@@H]2O[C@H](CO)[C@@H](O)[C@H](O)[C@H]2O)c(-c2ccc(O)cc2)oc2cc(O)cc(O)c12,1.18,–,–,–
COc1c(O)cc2oc(-c3ccc(O)cc3)c(O[C@@H]3O[C@H](COC(=O)/C=C/c4ccc(O)cc4)[C@@H](O)[C@H](O)[C@H]3O)c(=O)c2c1O,1.28,Non-toxic,inactive,–
COc1c(O)cc2oc(-c3ccc(O)c(O)c3)c(O[C@@H]3O[C@H](CO[C@@H]4O[C@@H](C)[C@H](OC(C)=O)[C@@H](O)[C@H]4OC(C)=O)[C@@H](O)[C@H](O)[C@H]3O)c(=O)c2c1O,1.21,Non-toxic,inactive,–
COc1cc(O[C@H]2O[C@H](CO[C@@H]3O[C@H](CO)[C@@H](O)[C@@H](O)[C@H]3O)[C@@H](O)[C@H](O)[C@H]2O)c2c(O)c3c(=O)oc(C)cc3c(OC)c2c1,0.57,Non-toxic,inactive,–
O=c1c(O)c(-c2ccc(O)c(O)c2)oc2cc(O)cc(O)c12,1.87,–,–,–
COc1c(O)cc2oc(-c3ccc(O)c(O)c3)c(O[C@@H]3O[C@H](CO[C@@H]4O[C@@H](C)[C@H](O)[C@@H](O)[C@H]4O)[C@@H](O)[C@H](O)[C@H]3O)c(=O)c2c1O,2.02,Non-toxic,–,Active
COc1c(O)cc2oc(-c3ccc(O)c(O)c3)c(O[C@@H]3O[C@H](CO)[C@@H](O)[C@H](O)[C@H]3O)c(=O)c2c1O,0.525,Non-toxic,inactive,–
O=c1c(O[C@@H]2O[C@H](CO)[C@@H](O)[C@H](O)[C@H]2O)c(-c2ccc(O)c(O)c2)oc2cc(O)cc(O)c12,1.78,–,–,–
COc1cc2oc(-c3ccc(O)c(O)c3)c(O[C@@H]3O[C@H](CO[C@@H]4O[C@@H](C)[C@H](O)[C@@H](O)[C@H]4O)[C@@H](O)[C@H](O)[C@H]3O)c(=O)c2c(O)c1O,1.54,Non-toxic,inactive,–
COc1c(O)cc2oc(-c3ccc(O)cc3)c(O[C@@H]3O[C@H](CO[C@@H]4O[C@@H](C)[C@H](O)[C@@H](O)[C@H]4O)[C@@H](O)[C@H](O)[C@H]3O)c(=O)c2c1O,2.06,Non-toxic,–,Active
COc1c(O)cc2oc(-c3ccc(O)cc3)c(O[C@@H]3O[C@H](CO[C@@H]4O[C@@H](C)[C@H](O)[C@@H](OC(C)=O)[C@H]4OC(C)=O)[C@@H](O)[C@H](O)[C@H]3O)c(=O)c2c1O,1.4,Non-toxic,inactive,–
COc1c(O)cc2oc(-c3ccc(O)cc3)c(O[C@@H]3O[C@H](CO[C@@H]4O[C@@H](C)[C@H](O)[C@@H](O)[C@H]4OC(C)=O)[C@@H](O)[C@H](O)[C@H]3O)c(=O)c2c1O,1,Non-toxic,inactive,–
COc1c(O)cc2oc(-c3ccc(O)cc3)c(O[C@@H]3O[C@H](CO)[C@@H](O)[C@H](O)[C@H]3O)c(=O)c2c1O,1.27,Non-toxic,inactive,–
COc1c(O)cc2oc(-c3ccc(O)c(O)c3)c(O[C@@H]3O[C@H](CO[C@@H]4O[C@@H](C)[C@H](OC(C)=O)[C@@H](O)[C@H]4O)[C@@H](O)[C@H](O)[C@H]3O)c(=O)c2c1O,2.16,Non-toxic,–,Active
COc1c(O)cc2oc(-c3ccc(O)cc3)c(O[C@@H]3O[C@H](CO)[C@@H](O)[C@H](O)[C@H]3O[C@@H]3O[C@@H](C)[C@H](O)[C@@H](O)[C@H]3O)c(=O)c2c1O,1.53,Non-toxic,inactive,–
COc1c2cc(O)cc(O[C@@H]3O[C@H](CO)[C@@H](O)[C@H](O)[C@H]3O)c2c(O)c2c(=O)oc(C)cc12,0.898,Non-toxic,inactive,–
COc1cc(O[C@H]2O[C@H](CO[C@H]3O[C@H](CO)[C@@H](O)[C@H](O)[C@H]3O)[C@@H](O)[C@H](O)[C@H]2O)c2c(O)c3c(=O)oc(C)cc3c(OC)c2c1,0.706,Non-toxic,inactive,–
COc1cc(/C=C/C(=O)OC[C@H]2O[C@@H](Oc3c(-c4ccc(O)cc4)oc4cc(O)c(OC)c(O)c4c3=O)[C@H](O)[C@@H](O)[C@@H]2O)ccc1O,0.984,Non-toxic,inactive,–
COc1c(O)cc2oc(-c3ccc(O)cc3)c(O[C@@H]3O[C@H](CO[C@@H]4O[C@@H](C)[C@H](OC(C)=O)[C@@H](O)[C@H]4O)[C@@H](O)[C@H](O)[C@H]3O)c(=O)c2c1O,0.968,Non-toxic,inactive,–
COc1c2cc(O)cc(O[C@@H]3O[C@H](CO[C@@H]4O[C@H](CO)[C@@H](O)[C@H](O)[C@H]4O)[C@@H](O)[C@H](O)[C@H]3O)c2c(O)c2c(=O)oc(C)cc12,1.04,Non-toxic,inactive,–
